PGC1a Ac signal = raises PGC1a acetylation signal in U2OS cells. U2OS PGC1a acetylation AlphaScreen, overnight. activation, % at 15.6 µM. actives 0.21% (n = 350,000);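 active = every replicate reaching activation of at least 50%, whatever the mean replicate activation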;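 note: hits raise the AlphaScreen acetylation signal above neutral controls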
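System: flag-PGC1a/GCN5 U2OS cells / Input: 7000 cells/well / Compound: single test concentration per compound / Incubation: overnight compound treatment, 37 °C / Technique: AlphaScreen on lysates with anti-acetyl-lysine antibody, acceptor and donor beads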
Active calls of the source: *. These entries were drawn from the full list.

SMILES	PGC1a Ac signal
CC(C)C#Cc1ccc2c(c1)O[C@@H](CN(C)C(=O)C1CC1)[C@@H](C)CN([C@@H](C)CO)S2(=O)=O	-48.4
Cc1cc(Sc2nnc(N)s2)c2ccccc2n1	59.0*
COc1ccc(S(=O)(=O)N(C)C[C@H]2Oc3cc(C4=CCCC4)ccc3S(=O)(=O)N([C@H](C)CO)C[C@@H]2C)cc1	-51.1
O=C(c1ccc(Cl)cc1)C(Cn1cncn1)C(Sc1ccccc1)c1ccccc1 (stereo not given)	-61.3
CC(=O)C1=C(O)C(=O)N(Cc2ccco2)C1c1cccc(F)c1 (stereo not given)	-51.3
CCCCCSc1nnc(C)c(=O)[nH]1	-90.6
COc1cccc(C(=O)c2c[nH]c(C(=O)NCc3cccnc3)c2)c1	85.5*
Cc1ccc(C)c(C(=O)Cn2ncc(Cl)c(Cl)c2=O)c1	484.9*
Cc1cc(Cl)ccc1OCC(=O)Nc1cccc(S(=O)(=O)NC2=NCCCCC2)c1	-41.0
C[C@H](CO)N1C[C@H](C)[C@@H](CN(C)Cc2cccnc2)Oc2cc(C#CC3CCCCC3)ccc2S1(=O)=O	-49.4
CCN(CC)CCOc1ccc(/C(=C(\Cl)c2ccccc2)c2ccccc2)cc1	79.9*
Cc1cc2oc(=O)cc(CN3CCC(C)CC3)c2cc1C	-41.9
CCN(CC)C(=O)[C@H]1CC(CC(=O)NCc2cccc(C(F)(F)F)c2)C(=O)N2CCc3c([nH]c4ccccc34)[C@]12C (stereo not given in full)	-54.1
CCC(=O)Nc1ccc(C(=O)Cn2ncc(Cl)c(Cl)c2=O)cc1	265.2*
O=C(C[C@@H]1C=C[C@@H](NC(=O)Nc2ccc(C(F)(F)F)cc2)[C@H](CO)O1)NCc1ccccn1	-43.5
O=C(Nc1ccc(C(F)(F)F)cc1)N1C[C@@H]2N[C@H](C1)C2c1ccc(-c2cccc(F)c2)cc1 (stereo not given in full)	-62.5
CC(C)CC(NC(=O)c1ccc(Cl)cc1)C(=O)OCC(=O)c1ccc2c(c1)NC(=O)CO2 (stereo not given)	-56.7
Cc1cc(C)nc(N2CCC(C(=O)NCc3ccco3)CC2)n1	-94.9
O=C(Nc1ccccc1F)N1CCCCN2[C@H](CO)[C@H](c3ccc(C#Cc4ccccc4)cc3)[C@H]2C1	71.5*
CCCCN(c1ccccc1)c1ncnc(N)c1[N+](=O)[O-]	-52.0
O=C(CS(=O)CC(=O)Nc1cccc2c1CCCC2)Nc1ccc(F)cc1 (stereo not given)	65.9*
CN1CCN(C2=C(Cl)C(=O)N(CCc3ccccc3)C2=O)CC1	-47.2
Cc1[nH]c2ccccc2c1/C=N/Nc1nc2ccccc2[nH]1	79.5*
CCC(=O)N1C[C@H](C)[C@@H](OC)CN(C)C(=O)c2ccc(NC(=O)Nc3ccccc3)cc2OC[C@@H]1C	-44.8
Fc1ccc(CO/N=C/C2=C(Cl)c3ccccc3CC2)cc1	-79.1
SMILES	PGC1a Ac signal
Oc1ccc(-c2nc(-c3ccc(O)c(O)c3)cs2)cc1	-46.3
O=C(CCN1CCc2ccccc2C(c2ccccc2)C1)c1ccc2c(c1)OCCO2 (stereo not given)	68.8*
CC(=O)Cc1nsc(NC(=O)c2cccc(F)c2)n1	-44.1
Cc1cccc(CCN(CC(=O)NC(C)(C)C)C(=O)c2csnn2)c1	-46.7
C[C@@H]1CN([C@H](C)CO)C(=O)CCCn2nncc2CO[C@H]1CN(C)C(=O)C1CC1	-50.9
COc1ccc2c(c1)CCc1c(C(=O)NCCCn3ccnc3)noc1-2	-40.5
CO[C@@H]1CN(C)C(=O)c2cc(NC(C)=O)ccc2OC[C@H](C)N(C(=O)c2cccnc2)C[C@H]1C	-48.6
Cc1ccc2c(Cl)cc(Cl)c(OCc3c(C)noc3C)c2n1	-44.6
COCCOc1ccc(C(F)(F)F)cc1NC(=O)CN1C(=O)NC2(CCCc3ccccc32)C1=O (stereo not given)	-54.6
CCCCCCCCCSc1n[nH]c(N)n1	-25.4
O=C(Nc1ccc(F)cc1)N1CC(=O)N2[C@@H](CO)[C@H](c3ccc(Br)cc3)[C@@H]2C1	-55.0
O=C(Cc1ccccn1)NCC[C@H]1CC[C@H](NC(=O)Nc2ccc(C(F)(F)F)cc2)[C@H](CO)O1	-48.1
Brc1ccc2ncnc(NCc3ccccc3)c2c1	-42.4
O=C(NC(=S)Nc1cccc(Cl)c1N1CCCCC1)c1ccco1	104.4*
CCOC(=O)c1oc2nc3c(cc2c1N)COC(C)(C)C3	63.1*
Cc1ccc(S(=O)(=O)N(C)C[C@H]2Oc3cc(C#Cc4ccncc4)ccc3S(=O)(=O)N([C@H](C)CO)C[C@H]2C)cc1	-44.4
Nc1nnc(SCC(=O)NC2CCCCC2)n1-c1ccccc1	62.0*
COc1ccc(CC2C(=O)NC(C)C(=O)N(C)C3Cc4ccc(cc4)Oc4cc(ccc4O)CC(C(=O)NC(C)C(=O)NC(C)C(=O)N2C)N(C)C3=O)cc1 (stereo not given)	-69.5
C[C@@H]1CN([C@@H](C)CO)C(=O)c2c(c3ccccc3n2C)-c2ccccc2CO[C@@H]1CN(C)C(=O)c1cc(Cl)cc(Cl)c1	95.6*
COc1ccc(N=C2S/C(=C\c3ccc(N4CCOCC4)o3)C(=O)N2CCc2c[nH]c3ccccc23)cc1	-62.1
CCC(C)(C)NC(=O)c1ccc2c(c1)S(=O)(=O)c1ccccc1C2=O	-53.9
COc1ccc(NC(=O)c2ccc3c(c2)OCO3)cc1Cl	-42.0
Cc1cc(=O)oc2cc(OCC(=O)OCC(=O)Nc3ccccc3F)ccc12	-44.8
CCOC(=O)c1[nH]c2ccc(OC)cc2c1NC(=O)c1ccc2c(c1)OCO2	55.1*
N=c1sccn1CC(=O)Nc1ccccc1Sc1ccccc1	-72.9
SMILES	PGC1a Ac signal
Nc1nc(Nc2ccccc2)nc2ccccc12	51.8*
CCn1c(COc2ccc(=O)n(-c3ccccc3)n2)nnc1SCc1ccc(C)cc1	-46.2
c1ccc(N2CCN(C3CC4CCC3C4)CC2)cc1 (stereo not given)	-52.7
Cc1cccc(-n2c(=O)cc(N3CCN(c4ccc(F)cc4)CC3)[nH]c2=O)c1	-54.9
COc1cccc(S(=O)(=O)N(C)C[C@@H]2Oc3cc(C4=CCCC4)ccc3S(=O)(=O)N([C@H](C)CO)C[C@@H]2C)c1	58.6*
CC1(C)CC(=O)C2=C(C1)Nc1ccccc1N1C(=O)c3ccccc3C21 (stereo not given)	57.9*
CC(C)NC(=O)N(C)C[C@H]1OCCCC[C@@H](C)Oc2ccc(NC(=O)CCCN(C)C)cc2C(=O)N([C@@H](C)CO)C[C@@H]1C	-51.0
O=C(CSc1ccsc1[N+](=O)[O-])NCCc1ccc(Cl)cc1	68.4*
O=C(OCc1ccccc1)N1CCC2CC1c1cc(-c3ccc(F)cc3)ccc12 (stereo not given)	-62.8
C[C@@H]1CN([C@H](C)CO)C(=O)c2cccc(NC(=O)c3nc4ccccc4s3)c2O[C@@H]1CN(C)C(=O)Nc1ccc(F)cc1	-45.9
C#CC(=O)N(c1cc(OC)ccc1OC)C(C(=O)NC1CCCC1)c1cccs1 (stereo not given)	-88.2
